Values joined by “and” are separate entries in the source; they are usually repeats but may differ in a detail not shown here. Identical values can stand only once. “Also recorded” adds a separate entry of the source. Starred links: 1 amine or outer side, 2 acyl side, 3 side chain; linkers in the order of their positions; H or OH if unused. Positions of bridges follow the written chain, without caps; N, C: chain ends. Non-standard residues stand in square brackets, D forms with d. Ala(13C3,15N) = 13C3,15N-labelled alanine, [13CH3][13C@H]([15NH][*:1])[13C](=O)[*:2]
Experiments:
nucleus-localized ATF6 = assay: UPR marker nucleus-localized ATF6 in TH-positive neurons after MPP+ injury; type: cell-based, rat
How it was run: (§1)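 Rat primary mesencephalic neurons were pretreated with test compound (PBS stock diluted in medium) from 4 h before injury. They were then exposed on DIV6 to 4 µM MPP+ for 48 h, six wells per condition. Fixed cells were double-stained for TH plus phospho-IRE1α, ATF4 or ATF6, with Hoechst nuclear counterstain. Twenty 10x images per well were analysed automatically for TH/phospho-IRE1α overlap or stained nuclei in TH+ cells. Results are % vs control; one-way ANOVA with Dunnett's test.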

nucleus-localized ATF4 = assay: UPR marker nucleus-localized ATF4 in TH-positive neurons after MPP+ injury; type: cell-based, rat; conditions: for UPR modulating effect on PERK/ATF4 pathway: compared to wild-type C-CDNF
How it was run: as §1

phosphorylated IRE1α = assay: UPR marker phospho-IRE1α in TH-positive neurons after MPP+ injury; type: cell-based, rat; conditions: for UPR modulating effect on IRE1α pathway: compared to wild-type C-CDNF
How it was run: as §1

GRP78-NBD [1] = molecular target: T1, GRP78-NBD (Homo sapiens, UniProt P11021); assay: SEC-SAXS of GRP78-NBD and its complexes with CDNF or C-CDNF; type: binding
How it was run: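 Recombinant human proteins expressed in E. coli: CDNF in T7 Shuffle Express (to keep disulfides), GRP78-NBD in BL21 Star (DE3). In-line SEC-SAXS used 10 μl at ~10 mg/ml on Superdex 200 Increase at 0.35 ml/min and 20 °C, in PBS pH 7.2 with 1.5% glycerol. Data were collected at EMBL P12 (Pilatus 6M) in a 1 mm quartz capillary.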

GRP78-NBD [2] = molecular target: T1, GRP78-NBD; assay: 2D 1H-13C HSQC NMR titration of 13C/15N-Ala labeled C-CDNF with GRP78-NBD; type: binding; conditions: GRP78-NBD 0-65 µM
GRP78-NBD [3] = conditions: crystal structure; cited from earlier work
GRP78-NBD [4] = molecular target: T1, GRP78-NBD; assay: Spectral shift binding assay; conditions: ligand up to 100 μM; 25 °C
How it was run: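 Tag-free GRP78-NBD (His-tagged, expressed in E. coli BL21 Star (DE3), cobalt-affinity purified, TEV-cleaved, SEC-polished) labelled with NT-650-NHS, held at 10 nM. Ligand serial dilutions were made in PBS pH 7.2 with 0.05% Tween 20, giving 100 μM to 3.05 nM final. Read on Monolith X at 25 °C, 100% LED, as the 670/650 nm ratio. Amplitude is the unbound-to-bound plateau difference.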

[5] = tested on: α-synuclein (aSyn) aggregates in dopamine neurons; assay: α-synuclein; type: cell-based, rat
How it was run: (§2)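 Rat primary mesencephalic neurons were used. On DIV6, medium (Neurobasal, B27, BDNF, GDNF) was replaced with medium containing 4 µM MPP+ for 48 h. Test compound, from PBS stocks diluted in medium, was added 4 h before MPP+. Six wells per condition; fixed, then immunostained for TH and α-synuclein. Twenty 10x images per well, automated count of TH+ neurons and TH/aSyn overlap area. Reported as % of untreated control; one-way ANOVA with Dunnett's test.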

[6] = tested on: TH-positive dopamine neurons (rat primary mesencephalic neurons); type: cell-based; conditions: for neuroprotective activity: any of the tested concentrations
How it was run: as §2

[7] = MPP+ injury, 4 µM, 48 h, p < 0.0001 vs control
[8] = SEC-SAXS, PBS pH 7.2, 1.5% glycerol, 20 °C

T1 sequence (P11021 26-382): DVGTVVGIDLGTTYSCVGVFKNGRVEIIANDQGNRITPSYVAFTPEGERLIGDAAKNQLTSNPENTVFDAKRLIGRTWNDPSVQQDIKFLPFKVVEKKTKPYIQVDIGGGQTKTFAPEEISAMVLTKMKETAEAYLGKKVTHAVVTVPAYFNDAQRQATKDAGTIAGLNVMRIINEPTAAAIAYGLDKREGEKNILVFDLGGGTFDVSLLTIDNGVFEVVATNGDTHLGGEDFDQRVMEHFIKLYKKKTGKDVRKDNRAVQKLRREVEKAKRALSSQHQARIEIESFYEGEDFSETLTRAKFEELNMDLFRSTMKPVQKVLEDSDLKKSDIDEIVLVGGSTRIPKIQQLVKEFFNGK

## C[n+]1ccc(-c2ccccc2)cc1 [MPP^+, 1-methyl-4-phenyl-pyrididium, reference compound]
nucleus-localized ATF6; [7]
  increase of nucleus-localized ATF6 from control cells: 79.5 ± 6.2
nucleus-localized ATF4; [7]
  increase of nucleus-localized ATF4 from control cells: 42.1 ± 6.1
Phosphorylated IRE1α; [7]
  increase of S724 phosphorylated IRE1α from control cells: 81.0 ± 5.0%

## CDNF: Cerebral dopamine neurotrophic factor, CDNFWT (aa 25-187), expressed in E. coli
GRP78-NBD [1]; shift of SEC-SAXS elution peak to earlier elution, excess ligand
  complex formation with GRP78-NBD: formed a complex with GRP78-NBD

## GRP78-NBD: nucleotide-binding domain of GRP78 (aa 26-382), expressed in E. coli
GRP78-NBD [1]; [8]
  Dmax (PDDF/P(r) analysis): 6.5 nm and 6.5 ± 0.2 nm
  Rg (Guinier Analysis): 2.2 nm and 2.2 ± 0.1 nm
GRP78-NBD [1]; from SEC-SAXS data
  Envelope volume (ab initio modeling, Dammif): 83 nm^3

B1: ^13C/^15N-Ala-labeled C-CDNF: C-CDNF with labeled alanine residues A135, A145, A162, A175, A179, A180 (peptide)
peptide: KYEKTLDL[Ala(13C3,15N)]SVDLRKMRV[Ala(13C3,15N)]ELKQILHSWGEECRAC[Ala(13C3,15N)]EKTDYVNLIQEL[Ala(13C3,15N)]PKY[Ala(13C3,15N)][Ala(13C3,15N)]THPKTEL
modifications: disulfide 32-35
GRP78-NBD [2]
  effect of GRP78-NBD titration on Ala methyl groups: The three well-resolved methyl groups of A145, A162 and A175 are clearly affected; also recorded: A179 and A180 do not display any clear effects

B2: MANF: mesencephalic astrocyte-derived neurotrophic factor (protein, UniProt P55145 25-182, looked up)
Mesencephalic …: LRPGDCEVCISYLGRFYQDLKDRDVTFSPATIENELIKFCREARGKENRLCYYIGATDDAATKIINEVSKPLAHHIPVEKICEKLKKKDSQICELKYDKQIDLSTVDLKKLRVKELKKILDDWGETCKGCAEKSDYIRKINELMPKYAPKAASARTDL
GRP78-NBD [3]
  binding to GRP78 nucleotide-binding domain: binds to the regulatory, nucleotide-binding domain of GRP78 via its C-terminal domain

B3: C-CDNF-MT1 (protein)
peptide: KYEKTLDLASVDLRKMRVAELKQILHSWGEECRACAAATDYVNLIQELAPKYAATHPKTEL
modifications: disulfide 32-35
GRP78-NBD [4]
  binding to GRP78-NBD (spectral shift), in words: do not bind to GRP78-NBD
[5]; maximal effect over tested concentrations (5-500 nM), p = 0.4382
  maximal reduction of aSyn aggregation from MPP+ model effect: 21.2 ± 5.9%
nucleus-localized ATF4
  UPR modulating effect on PERK/ATF4 pathway: nearly completely lost the UPR modulating effect
Phosphorylated IRE1α
  UPR modulating effect on IRE1α pathway: nearly completely lost the UPR modulating effect
[6]; MPP+ 48 h
  neuroprotective activity: did not show any neuroprotective activity
[6]; maximal effect over tested concentrations (5-500 nM), p = 0.9771
  maximal increase of dopamine neuron survival from MPP+ model effect: 13.6 ± 6.7%

B4: C-CDNF-MT3 (protein)
chain: KYEKTLDLASVDLRKMRVAELKQILHSWGEECAACAEATDYVNLIQELAPKYAATHPKTEL
modifications: disulfide 32-35
nucleus-localized ATF6; 5-500 nM
  ATF6 pathway modulating activity: dose-dependent effect
GRP78-NBD [4]
  binding to GRP78-NBD (spectral shift), in words: impaired binding to GRP78-NBD; also recorded: weak binding to GRP78-NBD
[5]; 500 nM, MPP+ 48 h, p = 0.0073
  reduction in aSyn aggregation, change from MPP+ model effect: −42.1 ± 7.7%
nucleus-localized ATF4; 500 nM, p = 0.0498
  decrease in nuclear ATF4: 55.3 ± 8.2%
Phosphorylated IRE1α; 500 nM, p = 0.0003
  decrease in phospho-IRE1α: 67.2 ± 6.0%
Phosphorylated IRE1α; 5 and 50 nM
  UPR modulating activity: loss of UPR modulating activity
[6]; 500 nM, MPP+ 48 h, p = 0.0878
  increase of dopamine neuron survival from MPP+ model effect: 40.3 ± 8.4%
[6]; MPP+ 48 h
  neuroprotective activity: reduced potency in the neuroprotection assay

B5: C-CDNF-MT2: C-CDNF mutant E156/157/163A (peptide)
peptide: KYEKTLDLASVDLRKMRVAELKQILHSWGAACRACAAKTDYVNLIQELAPKYAATHPKTEL
modifications: disulfide 32-35
GRP78-NBD [4]
  binding to GRP78-NBD (spectral shift), in words: do not bind to GRP78-NBD
[5]; all three tested concentrations, compared to wild-type C-CDNF
  activity in neuroprotection or aSyn aggregation: very low activity in neuroprotection or aSyn aggregation
nucleus-localized ATF4
  UPR modulating effect on PERK/ATF4 pathway: nearly completely lost the UPR modulating effect
Phosphorylated IRE1α
  UPR modulating effect on IRE1α pathway: nearly completely lost the UPR modulating effect
[6]; MPP+ 48 h
  neuroprotective activity: did not show any neuroprotective activity

— paper PMC11408689 (Nature Communications, 2024)
